Columns and labels:
Conditions in all cases: stereoisomer not certain
OR7D4 (Homo sapiens) = biological target: T1, OR7D4 (Homo sapiens) (UniProt Q8NG98)
T1 sequence (whole entry): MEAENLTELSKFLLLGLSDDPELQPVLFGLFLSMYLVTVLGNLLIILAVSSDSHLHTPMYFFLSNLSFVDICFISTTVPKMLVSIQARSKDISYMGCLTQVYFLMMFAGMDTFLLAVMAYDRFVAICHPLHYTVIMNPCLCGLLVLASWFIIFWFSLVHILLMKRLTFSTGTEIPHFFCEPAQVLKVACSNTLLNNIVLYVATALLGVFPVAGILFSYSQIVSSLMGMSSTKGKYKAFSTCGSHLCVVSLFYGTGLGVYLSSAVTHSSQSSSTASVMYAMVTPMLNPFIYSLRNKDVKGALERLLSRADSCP
In short: (§1)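 Transient luciferase assays in mammalian cell lines were common, though methods varied by source. The values come from published papers and their supplementary material, with extra details from the original authors when needed. Responsive refers to a measured signal the original authors judged statistically different from baseline, and non-responsive (inactive) to the remainder.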

OR7D4 R88W = tested on: OR7D4 R88W
In short: as §1

OR7D4 = tested on: OR7D4
In short: as §1

OR7E24 (Homo sapiens) = OR7E24 (Homo sapiens) (UniProt Q6IFN5)
In short: as §1

OR7G1 (Homo sapiens) = OR7G1 (Homo sapiens) (UniProt Q8NGA0)
In short: as §1

OR7G2 = tested on: OR7G2
In short: as §1

OR7G3 (Homo sapiens) = OR7G3 (Homo sapiens) (UniProt Q8NG95)
In short: as §1

OR7G3 M29V = tested on: OR7G3 M29V
In short: as §1

OR8A1 (Homo sapiens) = OR8A1 (Homo sapiens) (UniProt Q8NGG7)
In short: as §1

OR8B12 (Homo sapiens) = OR8B12 (Homo sapiens) (UniProt Q8NGG6)
In short: as §1

OR8B2 (Homo sapiens) = OR8B2 (Homo sapiens) (UniProt Q96RD0)
In short: as §1

OR8B2 L164F = tested on: OR8B2 L164F
In short: as §1

OR8B2 S273F = tested on: OR8B2 S273F
In short: as §1

OR8B3 (Homo sapiens) = OR8B3 (Homo sapiens) (UniProt Q8NGG8)
In short: as §1

OR8B3 H20R Q24R M114I = tested on: OR8B3 H20R Q24R M114I
In short: as §1

OR8B3 H20R Q24R Y113H = tested on: OR8B3 H20R Q24R Y113H
In short: as §1

OR8B3 H20R Q24R = tested on: OR8B3 H20R Q24R
In short: as §1

OR8B4 (Homo sapiens) = OR8B4 (Homo sapiens) (UniProt Q96RC9)
In short: as §1

OR8B4 = tested on: OR8B4
In short: as §1

OR7G2 (Homo sapiens) = OR7G2 (Homo sapiens) (UniProt Q8NG99)
In short: as §1

Measured: odorant receptor agonist call;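 further: active if original authors judged signal statistically different from baseline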

Sequence of OR8B3 (Homo sapiens) (Q8NGG8 whole entry): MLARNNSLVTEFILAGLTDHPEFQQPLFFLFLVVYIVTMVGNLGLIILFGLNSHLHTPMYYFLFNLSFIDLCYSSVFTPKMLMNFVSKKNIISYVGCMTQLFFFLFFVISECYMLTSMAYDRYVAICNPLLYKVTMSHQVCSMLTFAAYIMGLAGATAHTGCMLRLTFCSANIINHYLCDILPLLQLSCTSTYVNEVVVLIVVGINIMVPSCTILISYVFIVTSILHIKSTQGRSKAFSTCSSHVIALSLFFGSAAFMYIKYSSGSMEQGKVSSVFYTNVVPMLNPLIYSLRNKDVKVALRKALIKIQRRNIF
Sequence of OR8A1 (Homo sapiens) (Q8NGG7 whole entry): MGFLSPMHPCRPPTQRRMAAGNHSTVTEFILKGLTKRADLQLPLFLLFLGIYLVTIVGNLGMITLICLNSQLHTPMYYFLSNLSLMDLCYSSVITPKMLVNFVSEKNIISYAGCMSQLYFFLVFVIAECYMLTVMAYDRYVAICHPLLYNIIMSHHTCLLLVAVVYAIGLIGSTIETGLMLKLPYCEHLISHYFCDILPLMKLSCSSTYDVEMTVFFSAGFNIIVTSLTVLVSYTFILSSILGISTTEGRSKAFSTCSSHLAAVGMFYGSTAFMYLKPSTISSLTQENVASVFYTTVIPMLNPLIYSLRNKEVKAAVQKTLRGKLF
Sequence of OR7E24 (Homo sapiens) (Q6IFN5 whole entry): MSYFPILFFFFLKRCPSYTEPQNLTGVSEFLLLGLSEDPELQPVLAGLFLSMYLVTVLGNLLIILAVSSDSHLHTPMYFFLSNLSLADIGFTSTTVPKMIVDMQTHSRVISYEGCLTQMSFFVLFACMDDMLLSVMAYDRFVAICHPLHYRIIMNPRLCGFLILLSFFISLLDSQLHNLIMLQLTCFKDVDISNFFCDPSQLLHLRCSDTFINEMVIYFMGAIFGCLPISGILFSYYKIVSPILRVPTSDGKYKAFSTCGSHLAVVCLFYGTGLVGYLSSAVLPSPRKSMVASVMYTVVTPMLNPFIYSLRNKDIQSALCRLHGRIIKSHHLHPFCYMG
Sequence of OR8B2 (Homo sapiens) (Q96RD0 whole entry): as the sequence (Q8NGG8 whole entry) above, with Q24R, V34I, I47T, Y94N, Q100R, I205T, M208T counted along it
Sequence of OR7G3 (Homo sapiens) (Q8NG95 whole entry): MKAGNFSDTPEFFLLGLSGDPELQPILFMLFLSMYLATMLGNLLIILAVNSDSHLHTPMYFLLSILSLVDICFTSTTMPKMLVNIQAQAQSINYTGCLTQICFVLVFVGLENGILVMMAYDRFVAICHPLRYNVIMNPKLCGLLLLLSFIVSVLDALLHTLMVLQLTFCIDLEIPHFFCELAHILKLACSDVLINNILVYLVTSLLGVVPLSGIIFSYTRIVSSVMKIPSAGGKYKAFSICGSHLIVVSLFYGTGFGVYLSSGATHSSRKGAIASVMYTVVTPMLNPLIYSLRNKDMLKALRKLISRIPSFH
Sequence of OR8B4 (Homo sapiens) (Q96RC9 whole entry): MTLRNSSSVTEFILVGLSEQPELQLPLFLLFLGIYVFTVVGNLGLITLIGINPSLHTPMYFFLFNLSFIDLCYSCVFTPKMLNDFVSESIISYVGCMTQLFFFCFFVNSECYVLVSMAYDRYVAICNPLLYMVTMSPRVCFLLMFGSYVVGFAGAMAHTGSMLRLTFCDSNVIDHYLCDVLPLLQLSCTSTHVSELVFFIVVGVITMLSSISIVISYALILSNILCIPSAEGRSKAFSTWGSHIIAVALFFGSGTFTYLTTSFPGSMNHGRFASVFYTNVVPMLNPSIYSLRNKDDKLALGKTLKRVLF
Sequence of OR7D4 (as listed by the source): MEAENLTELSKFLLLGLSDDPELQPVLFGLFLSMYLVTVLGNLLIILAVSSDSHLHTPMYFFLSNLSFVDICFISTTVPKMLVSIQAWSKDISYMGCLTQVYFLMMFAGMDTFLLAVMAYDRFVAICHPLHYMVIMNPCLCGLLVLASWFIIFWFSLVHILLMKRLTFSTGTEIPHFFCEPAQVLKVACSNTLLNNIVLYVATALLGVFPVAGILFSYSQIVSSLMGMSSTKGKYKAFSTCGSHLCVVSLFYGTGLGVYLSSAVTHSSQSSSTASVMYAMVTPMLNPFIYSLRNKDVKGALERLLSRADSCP
Sequence of OR8B12 (Homo sapiens) (Q8NGG6 whole entry): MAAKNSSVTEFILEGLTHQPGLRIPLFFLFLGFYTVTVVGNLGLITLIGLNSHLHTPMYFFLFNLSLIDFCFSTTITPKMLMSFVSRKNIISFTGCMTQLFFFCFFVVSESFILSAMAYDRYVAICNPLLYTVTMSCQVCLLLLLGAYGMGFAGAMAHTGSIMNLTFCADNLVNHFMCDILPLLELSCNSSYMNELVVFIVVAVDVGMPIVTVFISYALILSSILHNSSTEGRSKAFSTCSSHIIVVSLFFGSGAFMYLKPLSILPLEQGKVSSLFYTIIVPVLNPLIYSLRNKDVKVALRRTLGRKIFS
Sequence of OR7G1 (Homo sapiens) (Q8NGA0 whole entry): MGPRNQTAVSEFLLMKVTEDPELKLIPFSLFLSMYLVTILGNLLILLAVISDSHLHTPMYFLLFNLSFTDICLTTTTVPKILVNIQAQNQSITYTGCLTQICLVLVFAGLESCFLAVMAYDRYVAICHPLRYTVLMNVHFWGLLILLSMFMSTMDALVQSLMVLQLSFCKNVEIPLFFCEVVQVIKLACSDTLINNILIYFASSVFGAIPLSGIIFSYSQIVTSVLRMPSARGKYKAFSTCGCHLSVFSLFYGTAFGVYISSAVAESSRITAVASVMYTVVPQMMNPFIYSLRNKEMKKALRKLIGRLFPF
Sequence of OR8B4 (as listed by the source): as the sequence (Q96RC9 whole entry) above, with E22G counted along it
Sequence of OR7D4 R88W (as listed by the source, stated change not applied): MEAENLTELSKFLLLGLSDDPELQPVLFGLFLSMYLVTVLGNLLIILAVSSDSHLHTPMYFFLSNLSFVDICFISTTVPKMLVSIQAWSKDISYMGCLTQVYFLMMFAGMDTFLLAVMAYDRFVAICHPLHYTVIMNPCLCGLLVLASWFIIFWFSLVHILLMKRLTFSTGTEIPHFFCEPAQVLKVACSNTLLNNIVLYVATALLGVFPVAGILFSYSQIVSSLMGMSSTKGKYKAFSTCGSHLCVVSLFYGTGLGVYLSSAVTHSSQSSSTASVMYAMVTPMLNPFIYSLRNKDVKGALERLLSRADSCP
Sequence of OR8B2 L164F (as listed by the source, stated change not applied): as the sequence (Q8NGG8 whole entry) above, with Q24R, V34I, I47T, Y94N, Q100R, L164F, I205T, M208T counted along it
Sequence of OR8B2 S273F (as listed by the source, stated change not applied): as the sequence (Q8NGG8 whole entry) above, with Q24R, V34I, I47T, Y94N, Q100R, I205T, M208T, S273F counted along it
Sequence of OR7G2 (Homo sapiens) (Q8NG99 whole entry): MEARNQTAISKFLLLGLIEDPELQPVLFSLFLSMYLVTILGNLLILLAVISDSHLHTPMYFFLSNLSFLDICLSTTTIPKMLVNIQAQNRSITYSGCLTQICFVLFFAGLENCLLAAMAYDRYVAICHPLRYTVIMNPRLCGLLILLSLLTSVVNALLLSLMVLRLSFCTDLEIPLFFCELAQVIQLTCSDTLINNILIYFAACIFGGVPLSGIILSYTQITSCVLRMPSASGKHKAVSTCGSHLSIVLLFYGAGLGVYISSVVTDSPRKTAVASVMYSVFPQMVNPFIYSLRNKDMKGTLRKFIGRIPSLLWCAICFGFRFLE
Sequence of OR7G3 M29V (as listed by the source, stated change not applied): as the sequence (Q8NG95 whole entry) above, with M29V counted along it
Sequence of OR7G2 (as listed by the source): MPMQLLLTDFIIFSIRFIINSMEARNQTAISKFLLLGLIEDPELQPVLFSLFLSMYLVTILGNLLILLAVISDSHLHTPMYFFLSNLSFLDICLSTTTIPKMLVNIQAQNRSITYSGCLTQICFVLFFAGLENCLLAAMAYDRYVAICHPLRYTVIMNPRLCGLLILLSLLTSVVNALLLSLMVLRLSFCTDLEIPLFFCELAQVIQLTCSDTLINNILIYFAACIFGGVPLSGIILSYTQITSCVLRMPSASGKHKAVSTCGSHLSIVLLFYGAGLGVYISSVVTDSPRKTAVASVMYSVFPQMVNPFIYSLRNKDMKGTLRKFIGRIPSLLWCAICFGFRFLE

C=CCOC(=O)Cc1ccccc1
not listed: OR7G2 (Homo sapiens)
inactive: all other assays above

Cc1c([N+](=O)[O-])c(C)c([N+](=O)[O-])c(C(C)(C)C)c1[N+](=O)[O-]
inactive: OR7D4 (Homo sapiens) | OR7E24 (Homo sapiens) | OR7G1 (Homo sapiens) | OR7G2 (Homo sapiens) | OR7G3 (Homo sapiens) | OR8A1 (Homo sapiens) | OR8B12 (Homo sapiens) | OR8B2 (Homo sapiens) | OR8B3 (Homo sapiens) | OR8B4 (Homo sapiens)

C=C(C)C1CCC2(C)OOC(C1)O2 (stereo unspecified)
inactive: OR7D4 (Homo sapiens) | OR7D4
